Source: ChEMBL document CHEMBL1151751, “Bisphosphonate inhibition of a Plasmodium farnesyl diphosphate synthase and a general method for predicting cell-based activity from enzyme data” (J Med Chem, 2008)

Assays:
[1] = Inhibition of Plasmodium vivax FPPS expressed in Escherichia coli BL21 by spectrophotometric assay
Method in brief: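 Recombinant enzyme from lysed cells (lysozyme, nuclease, protease inhibitors), purified on Ni-NTA resin. The GPP + IPP condensation was followed at room temperature by a continuous spectrophotometric phosphate-release assay in 25 mM Hepes, 2.5 mM MgCl₂, pH 7.4. Inhibitors were preincubated with enzyme for 30 min at room temperature. IC50 was obtained by fitting the dose–response curve.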

[2] = tested on: Plasmodium berghei; assay: Antiparasitic activity against Plasmodium berghei ANKA infected BALB/c mice (Mus musculus) as reduced parasitaemia; format: functional; design: scale not given: the % may be the effect or the level left
[3] = tested on: Plasmodium falciparum; assay: Growth inhibition of Plasmodium falciparum; format: functional, organism-based

SMILES | IC50 [1] | pIC50 [1] | Activity [2] | IC50 ([3]; read-out: IC50) | IC50 ([3]; read-out: pIC50 (converted))
CCCCCCCCCC(O)(P(=O)(O)O)P(=O)(O)O | 0.71 µM | 6.1 | 80% |  | 
CCCCCN(C)CCC(O)(P(=O)(O)O)P(=O)(O)O [IBANDRONIC ACID] | 0.92 µM | 6 |  | 74 µM | 79.4 µM
Cc1ccc(C)c(COc2ccc(C)nc2NC(P(=O)(O)O)P(=O)(O)O)c1 | 98 µM | 4 |  | 200 µM | 200 µM
CN(CCc1ccccc1)CCC(O)(P(=O)(O)O)P(=O)(O)O | 0.4 µM | 6.4 |  |  | 31.6 µM
Cc1cccc(CC(O)(P(=O)(O)O)P(=O)(O)O)c1 | 2.3 µM | 5.6 |  | 23 µM | 25.1 µM
O=P(O)(O)C(CNc1ccccn1)P(=O)(O)O | 0.82 µM | 6.1 |  | 28 µM | 25.1 µM
CCCCCCC(O)(P(=O)(O)O)P(=O)(O)O | 0.63 µM | 6.2 |  | 1.4 µM | 1.26 µM
CCCCCCCCCNC(P(=O)(O)O)P(=O)(O)O [(NONYLAMINO)METHYLENEDIPHOSPHONIC ACID] | 5.2 µM | 5.3 | 80% |  | 100 µM
O=P([O-])(O)C(O)(CC1=[n+]2ccccc2=NC1)P(=O)(O)O (stereo not given) |  |  |  | 90 µM | 100 µM
O=P(O)(O)C(Nc1ccc(Cl)cn1)P(=O)(O)O |  |  |  |  | 10 µM
CN(CCCc1ccccc1)CCC(O)(P(=O)(O)O)P(=O)(O)O | 0.45 µM | 6.3 |  |  | 25.1 µM
O=P(O)(O)C(O)(Cc1cccc(C(F)(F)F)c1)P(=O)(O)O | 0.68 µM | 6.2 |  | 3.8 µM | 3.98 µM
O=P(O)(O)C(O)(CSc1ccncc1)P(=O)(O)O | 1.2 µM | 5.9 |  |  | 
CN(Cc1ccccc1)C(P(=O)(O)O)P(=O)(O)O | 0.87 µM | 6.1 |  | 180 µM | 200 µM
CCCCCCCCCCCCCC(O)(P(=O)(O)O)P(=O)(O)O | 4.1 µM | 5.4 |  |  | 2 µM
CN(CCCCc1ccccc1)CCC(O)(P(=O)(O)O)P(=O)(O)O |  |  |  |  | 3.16 µM
O=P(O)(O)C(O)(Cn1ccnc1)P(=O)(O)O [ZOLEDRONIC ACID] |  |  |  |  | 158 µM
O=P(O)(O)C(O)(Cc1cccc(F)c1)P(=O)(O)O | 0.63 µM | 6.2 |  | 6.4 µM | 6.31 µM
O=P(O)(O)C(Nc1nccs1)P(=O)(O)O | 0.71 µM | 6.1 |  | 120 µM | 126 µM
CCCCCCCCNC(P(=O)(O)O)P(=O)(O)O [(OCTYLAMINO)METHYLENEDIPHOSPHONIC ACID] | 0.49 µM | 6.3 |  | 12 µM | 12.6 µM
O=P(O)(O)C(O)(Cc1cccc(Br)c1)P(=O)(O)O | 0.88 µM | 6.1 |  | 22 µM | 20 µM
O=P(O)(O)C(O)(Cc1ccccn1)P(=O)(O)O | 0.9 µM | 6 |  | 220 µM | 200 µM
CCCC(O)(P(=O)(O)O)P(=O)(O)O | 0.78 µM | 6.1 |  |  | 126 µM
O=P(O)(O)C(O)(Cc1ccccc1)P(=O)(O)O |  |  |  | 11 µM | 10 µM
O=P(O)(O)C(O)(Cc1cccc(Cl)c1)P(=O)(O)O | 0.63 µM | 6.2 |  | 4.3 µM | 3.98 µM
